Reference: ChEMBL document CHEMBL2034831, “Quinazoline-tyrphostin as a new class of antitumor agents, molecular properties prediction, synthesis and biological testing” (Eur J Med Chem, 2012)

Tests used:
Assay type in all cases: functional, cell-based
MCF7 = assay: Cytotoxicity against human MCF7 cells after 3 days by MTT assay; settings: MCF7, 72 h
Procedure, shortened: (§1)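 Cells kept in RPMI-1640 with 10% calf serum. Exponentially growing cells seeded at 4 × 10⁴ cells/mL, then medium replaced with fresh medium holding test compound (controls got solvent only). After incubation, MTT added for a further 4 h at 37 °C and formazan dissolved in DMSO. Read by OD. %inhibition = (OD control − OD test)/OD control × 100. Compounds giving ≥70% inhibition in a one-dose prescreen were serially diluted (0.06–0.002 range) for IC50.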

HepG2 = assay: Cytotoxicity against human HepG2 cells after 3 days by MTT assay; settings: HepG2, 72 h; procedure, shortened: as §1
HeLa = assay: Cytotoxicity against human HeLa cells after 3 days by MTT assay; settings: 72 h; procedure, shortened: as §1

With Cc1ccc2nc(C)n(NC(=O)CC#N)c(=O)c2c1 the IC50 (MCF7) was 40 µM, the IC50 (HepG2) was 55 µM and the IC50 (HeLa) was 30 µM.
For Cc1ccc2nc(C)n(NC(=O)/C(C#N)=C/c3ccccc3)c(=O)c2c1, the IC50 (MCF7) was 9 µM, the IC50 (HepG2) was 14 µM and the IC50 (HeLa) was 13 µM.
Cc1ccc(/C=C(\C#N)C(=O)Nn2c(C)nc3ccc(C)cc3c2=O)cc1 was tested, and the IC50 (MCF7) was 10 µM, the IC50 (HepG2) was 12 µM and the IC50 (HeLa) was 9 µM.
Work on Cc1ccc2nc(C)n(NC(=O)/C(C#N)=C/c3ccc(Cl)cc3)c(=O)c2c1 yielded an IC50 (MCF7) of 12 µM, an IC50 (HepG2) of 9 µM and an IC50 (HeLa) of 12 µM.
Molecule Cc1ccc2nc(C)n(NC(=O)/C(C#N)=C/c3ccc([N+](=O)[O-])cc3)c(=O)c2c1 has an IC50 (MCF7) of 12 µM, an IC50 (HepG2) of 10 µM and an IC50 (HeLa) of 15 µM.
With Cc1ccc2nc(C)n(NC(=O)/C(C#N)=C/c3cccc(O)c3)c(=O)c2c1 the IC50 (MCF7) was 15 µM, the IC50 (HepG2) was 14 µM and the IC50 (HeLa) was 14 µM.
Cc1ccc2nc(C)n(NC(=O)/C(C#N)=C/c3ccc(O)cc3)c(=O)c2c1 gave an IC50 (MCF7) of 14 µM, an IC50 (HepG2) of 13 µM and an IC50 (HeLa) of 13 µM.
Cc1ccc2nc(C)n(NC(=O)/C(C#N)=C/c3ccc(O)c(O)c3)c(=O)c2c1 was tested, and the IC50 (MCF7) was 8 µM, the IC50 (HepG2) was 8 µM and the IC50 (HeLa) was 8 µM.
With Cc1ccc2nc(C)n(NC(=O)c3cc4ccccc4oc3=N)c(=O)c2c1 the IC50 (MCF7) was 17 µM, the IC50 (HepG2) was 23 µM and the IC50 (HeLa) was 38 µM.
Cc1ccc2nc(C)n(-n3c(N)cc(N)c(C#N)c3=O)c(=O)c2c1 was tested, and the IC50 (MCF7) was 10 µM, the IC50 (HepG2) was 17 µM and the IC50 (HeLa) was 15 µM.
Cc1ccc2nc(C)n(-n3c(O)cc(N)c(C#N)c3=O)c(=O)c2c1 gave an IC50 (MCF7) of 26 µM, an IC50 (HepG2) of 41 µM and an IC50 (HeLa) of 45 µM.
Cc1ccc2nc(C)n(-n3c(N)c(C#N)c(-c4ccccc4)c(C#N)c3=O)c(=O)c2c1 gave an IC50 (MCF7) of 8 µM, an IC50 (HepG2) of 10 µM and an IC50 (HeLa) of 5 µM.
Work on CCOC(=O)c1c(-c2ccccc2)c(C#N)c(=O)n(-n2c(C)nc3ccc(C)cc3c2=O)c1N yielded an IC50 (MCF7) of 17 µM, an IC50 (HepG2) of 52 µM and an IC50 (HeLa) of 21 µM.
Cc1ccc2nc(C)n(NC(=O)c3sc(N)c(C#N)c3N)c(=O)c2c1 gave an IC50 (MCF7) of 10 µM, an IC50 (HepG2) of 15 µM and an IC50 (HeLa) of 15 µM.
CCOC(=O)c1c(N)sc(C(=O)Nn2c(C)nc3ccc(C)cc3c2=O)c1N showed an IC50 (MCF7) of 16 µM, an IC50 (HepG2) of 22 µM and an IC50 (HeLa) of 23 µM.
For Cc1ccc2nc(C)n(NC(=O)c3sc4c(c3N)CCCC4)c(=O)c2c1, the IC50 (MCF7) was 18 µM, the IC50 (HepG2) was 22 µM and the IC50 (HeLa) was 31 µM.
With Cc1ccc2nc(C)n(NC(=O)c3sc(=S)n(-c4ccccc4)c3N)c(=O)c2c1 the IC50 (MCF7) was 13 µM, the IC50 (HepG2) was 27 µM and the IC50 (HeLa) was 35 µM.
Molecule Cc1ccc2nc(C)n(NC(=O)c3sc(=S)n(Cc4ccccc4)c3N)c(=O)c2c1 has an IC50 (MCF7) of 10 µM, an IC50 (HepG2) of 32 µM and an IC50 (HeLa) of 26 µM.
Molecule Cc1ccc2nc(C)n(NC(=O)/C(C#N)=N/Nc3ccccc3)c(=O)c2c1 has an IC50 (MCF7) of 19 µM, an IC50 (HepG2) of 12 µM and an IC50 (HeLa) of 79 µM.
Work on Cc1ccc2nc(C)n(NC(=O)/C(C#N)=N/Nc3ccc(S(N)(=O)=O)cc3)c(=O)c2c1 yielded an IC50 (MCF7) of 9 µM, an IC50 (HepG2) of 9 µM and an IC50 (HeLa) of 12 µM.
For COc1cccc2c1C(=O)c1c(O)c3c(c(O)c1C2=O)C[C@@](O)(C(=O)CO)C[C@@H]3O[C@H]1C[C@H](N)[C@H](O)[C@H](C)O1 [DOXORUBICIN], the IC50 (HepG2) was 9 µM and the IC50 (HeLa) was 8 µM.
